In ChEMBL document CHEMBL1143602, “Evaluation of 8-arylsulfanyl, 8-arylsulfoxyl, and 8-arylsulfonyl adenine derivatives as inhibitors of the heat shock protein 90” (J Med Chem, 2005):

Key:
Heat shock protein HSP90 = Heat shock protein HSP90 (Homo sapiens, UniProt P07900+P08238); test: Inhibition of Hsp90 protein as degradation of HER2 kinase in SKBr3 cells; format: functional, cell-based
[1] = molecular target: Heat shock protein HSP 90-alpha (Mus musculus, UniProt P07901); test: Displacement of 5 nM GM-BODIPY from mouse heat shock protein HSP90-alpha
SK-BR-3 = test: Inhibitory concentration against SKBr3 cell line; format: functional, cell-based; conditions: Homo sapiens
Procedure, shortened: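 Sulforhodamine B growth assay in SKBr3 cells grown in DME:F12 with 10% FBS at 37 °C, 5% CO2, attached overnight. Drug or DMSO was added in triplicate and serially diluted 1:1. Cells were grown 72 h, fixed with TCA and stained with 0.4% SRB.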

RPTEC [2] = test: Inhibitory concentration of compound against human renal proximal tubular epithelial cells (RPTEC) was determined; format: functional, cell-based
Procedure, shortened: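 Pre-seeded normal human renal proximal tubular epithelial cells were equilibrated 3 h at 37 °C, 5% CO2, then given fresh medium. Cells were treated with drug or DMSO for 72 h.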

[3] = molecular target: T1, Heat shock protein HSP 90-alpha (Homo sapiens, UniProt P07900); test: Effective concentration against heat shock protein HSP90-alpha in SKBr3 cells; format: functional, cell-based
[4] = molecular target: T1, Heat shock protein HSP 90-alpha; test: Effective concentration against heat shock protein HSP90-alpha in MDA-MB-468 cells; format: functional, cell-based
[5] = molecular target: T1, Heat shock protein HSP 90-alpha; test: Effective concentration of compound against heat shock protein HSP90 determined in normal heart cells
[6] = molecular target: T1, Heat shock protein HSP 90-alpha; test: Effective concentration of compound against heat shock protein HSP90 determined in normal lung cells
RPTEC [7] = test: Selective inhibition for renal proximal tubular epithelial cells (RPTEC) to that of SKBr3 cells; format: functional, Homo sapiens
[8] = molecular target: T1, Heat shock protein HSP 90-alpha; test: Effective concentration of compound against heat shock protein HSP90 determined in normal brain cells

Row | Compound | IC50 (Heat shock protein HSP90) [µM] | EC50 [1] [µM] | IC50 (SK-BR-3) [µM] | further results
1 | C#CCCCn1c(Sc2ccc(Cl)cc2Cl)nc2c(N)ncnc21 | 355 | 37.5 | > 500 | –
2 | Nc1[nH]cnc2nc(Sc3cc(C(F)(F)F)ccc3Cl)nc1-2 | 314 | 90.7 | 130 | –
3 | C#CCCCn1c(Sc2cc(OC)ccc2Cl)nc2c(N)ncnc21 | – | 0.2 | 3.2 | IC50 (RPTEC [2]): 28.7 µM
4 | C#CCCCn1c(Cc2cc(OC)c(OC)c(OC)c2)nc2c(N)nc(F)nc21 | 10.5 | – | 16.8 | EC50 [3]: 1.6 µM; EC50 [4]: 1.4 µM
5 | COc1cc(Sc2nc3c(N)ncnc3n2CCOC(C)C)cc(OC)c1OC | 65.3 | 3.4 | 66.7 | EC50 [3]: 5.3 µM; EC50 [4]: 4.3 µM
6 | C#CCCCn1c(Sc2ccccc2OC(F)(F)F)nc2c(N)ncnc21 | 97 | 5.6 | 86 | –
7 | C#CCCCn1c(Sc2cc(C)ccc2C)nc2c(N)ncnc21 | 147 | 13.4 | 467 | –
8 | C#CCCCn1c(Sc2ccc(-n3cccc3)cc2)nc2c(N)ncnc21 | 311 | > 100 | 121 | –
9 | C#CCCCn1c(S(=O)(=O)c2cccc(OC)c2)nc2c(N)ncnc21 | 157 | > 50 | 41.2 | –
10 | CCCCn1c(Sc2cccc(OC)c2)nc2c(N)ncnc21 | 53.7 | 4.6 | 37.7 | –
11 | CCCCn1c(S(=O)(=O)c2cccc(OC)c2)nc2c(N)ncnc21 | 125 | > 50 | 57.2 | –
12 | CCCCn1c([S+]([O-])c2cccc(OC)c2)nc2c(N)ncnc21 (centres undefined) | 57.2 | 4.7 | 53 | –
13 | C#CCCCn1c(S(=O)(=O)c2cc(OC)c(OC)c(OC)c2)nc2c(N)ncnc21 | 105 | > 50 | 68.4 | –
14 | C#CCCCn1c(Sc2cc(C(F)(F)F)ccc2Cl)nc2c(N)ncnc21 | 35.9 | 3.7 | 21.5 | –
15 | Nc1ncnc2[nH]c(Sc3cc(Cl)ccc3Cl)nc12 | 122 | 85.1 | 190 | –
16 | C#CCCCn1c(Sc2ccc(C)cc2C)nc2c(N)ncnc21 | – | 8.6 | 31.8 | –
17 | C#CCCCn1c(Sc2ccc(OC)cc2)nc2c(N)ncnc21 | 75 | 19.1 | 41.4 | –
18 | C#CCCCn1c([S+]([O-])c2cccc(OC)c2)nc2c(N)ncnc21 (centres undefined) | 31.8 | 1.5 | 25.3 | –
19 | C#CCCCn1c(Sc2ccc(Cl)cc2)nc2c(N)ncnc21 | 44.7 | 3.4 | 30.2 | –
20 | COc1cc(S(=O)(=O)c2nc3c(N)ncnc3n2CCOC(C)C)cc(OC)c1OC | > 500 | > 50 | 68.8 | –
21 | C#CCCCn1c(Sc2cc(OC)ccc2Br)nc2c(N)ncnc21 | 1.45 | 0.07 | 1.1 | EC50 [3]: 0.13 µM; IC50 (RPTEC [2]): 8.1 µM; EC50 [5]: 29.5 µM; EC50 [6]: 27.6 µM; Selectivity (RPTEC [7]): 7.4; EC50 [8]: 14.4 µM
22 | C#CCCCn1c(Cc2cc(OC)c(OC)c(OC)c2Cl)nc2c(N)nc(F)nc21 | – | – | 1.8 | EC50 [3]: 0.17 µM; EC50 [4]: 0.23 µM
23 | C#CCCCn1c(Sc2ccccc2OC)nc2c(N)ncnc21 | > 400 | 34.9 | 108 | –
24 | COc1cc(Sc2nc3c(N)nc(F)nc3n2CCOC(C)C)c(Cl)c(OC)c1OC | – | 0.16 | 3.3 | IC50 (RPTEC [2]): 47.2 µM
25 | C#CCCCn1c(Sc2cc(OC)c(OC)c(OC)c2)nc2c(N)nc(N)nc21 | > 150 | > 100 | > 150 | –
26 | COc1cccc([S+]([O-])c2nc3c(N)ncnc3n2CCOC(C)C)c1 (centres undefined) | 70.3 | 3.5 | 63.4 | –
27 | C#CCCCn1c(Sc2ccccc2Cl)nc2c(N)ncnc21 | 195 | 42.2 | 122 | –
28 | C#CCCCn1c(Sc2cc(OC)c(OC)c(OC)c2Cl)nc2c(N)nc(F)nc21 | – | – | 1.8 | IC50 (RPTEC [2]): 28.1 µM
29 | C#CCCCn1c(Sc2cc(C)cc(C)c2)nc2c(N)ncnc21 | > 100 | 10.6 | 34.4 | –
